Published values pooled from the literature.
Compare with care: the assays were run in different laboratories.
Matrix: plasma

`CC[C@@H]([C@H](C)O)n1ncn(-c2ccc(N3CCN(c4ccc(OC[C@@H]5CO[C@@](Cn6cncn6)(c6ccc(F)cc6F)C5)cc4)CC3)cc2)c1=O` gave a CL/F of 79 mL/min/kg (Sprague-Dawley rat; oral; 40 mg/kg).
`CCOc1c([C@H](C)n2nc(C)c3c(N)ncnc32)cc(Cl)c(F)c1[C@@H]1CNC(=O)C1` gave a CL/F of 10.3 mL/min/kg (male Sprague-Dawley rat; oral; 2 mg/kg; single dose).
The clearance of `Cc1nc(Nc2ncc(C(=O)Nc3c(C)cccc3Cl)s2)cc(N2CC[C@@H](N)C2)n1` is reported as 135 mL/min/kg (male Sprague-Dawley rat; intravenous; 1 mg/kg).
`CCN(CC)Cc1ccc2cc(COC(=O)Nc3ccc(C(=O)NO)cc3)ccc2c1` gave a CL/F of 20.2 mL/min/kg (male Sprague-Dawley rat; oral; 10 mg/kg).
With `Cc1cc(S(=O)(=O)NC2CC(N3CCN(CC4CCN(c5cccc6c5n(C)c(=O)n6C5CCC(=O)NC5=O)CC4)CC3)C2)ccc1Nc1ncc(C(F)(F)F)c(N2CCC[C@](C)(O)C2)n1` (some centres unmarked) the clearance was 37 mL/min/kg (rat; intravenous; 2 mg/kg).
The CL/F of `[2H]C([2H])([2H])NC(=O)c1cc(Oc2ccc(NC(=O)Nc3ccc(Cl)c(C(F)(F)F)c3)cc2)ccn1` is reported as 2.67 mL/min/kg (rat; oral; 40 mg/kg; single dose).
For `C1=C/COCc2cc(ccc2OCCN2CCCC2)Nc2nccc(n2)-c2cccc(c2)COC/1`, the CL/F was 11700 mL/h (rat; oral; 36 mg/kg).
The CL/F of `C[C@H]1Oc2cc(cnc2N)-c2c(nn(C)c2C#N)CN(C)C(=O)c2ccc(F)cc21` is reported as 66.7 mL/min/kg (male Sprague-Dawley rat; oral; 10 mg/kg; single dose).
`CC[C@H](C)[C@H](NC(=O)[C@@H]1CCCN1C(=O)CNC(=O)[C@H](Cc1ccccc1)NC(=O)[C@H](CC(N)=O)NC(=O)[C@H](CC(N)=O)NC(=O)[C@H](CO)NC(=O)[C@H](CO)NC(=O)[C@H](Cc1c[nH]cn1)NC(=O)[C@H](CCCNC(=N)N)NC(=O)[C@H](CC(C)C)NC(=O)[C@H](Cc1ccccc1)NC(=O)[C@H](CCC(=O)O)NC(=O)[C@H](C)NC(=O)[C@H](CC(C)C)NC(=O)[C@H](CCCNC(=N)N)NC(=O)[C@H](CCC(N)=O)NC(=O)[C@@H](NC(=O)[C@H](C)NC(=O)[C@@H]1CSSC[C@H](NC(=O)[C@H](CCCCN)NC(=O)CC[C@H](NC(=O)CCCCCCCCCCCCCCCCCCC(=O)O)C(=O)O)C(=O)N[C@@H](CC(N)=O)C(=O)N[C@@H]([C@@H](C)O)C(=O)N[C@@H](C)C(=O)N[C@@H]([C@@H](C)O)C(=O)N1)[C@@H](C)O)C(=O)N[C@@H](CC(C)C)C(=O)N1CCC[C@H]1C(=O)N1CCC[C@H]1C(=O)N[C@H](C(=O)N[C@@H](CC(N)=O)C(=O)N[C@H](C(=O)NCC(=O)N[C@@H](CO)C(=O)N[C@@H](CC(N)=O)C(=O)N[C@H](C(=O)N1CCC[C@H]1C(N)=O)[C@@H](C)O)C(C)C)[C@@H](C)O` has a CL/F of 0.112 mL/min/kg (male Sprague-Dawley rat; subcutaneous; 30 nmol/kg; single dose).
The clearance of `Cc1cc(S(=O)(=O)N[C@H]2CC[C@H](CN3CCN(c4cccc(NC5CCC(=O)NC5=O)c4)CC3)CC2)ccc1Nc1ncc(C(F)(F)F)c(N2CCC[C@](C)(O)C2)n1` (some centres unmarked) is reported as 43 mL/min/kg (rat; intravenous; 2 mg/kg).
`C=CC(=O)N1CCC([C@@H]2CCNc3c(C(N)=O)c(-c4ccc(Oc5ccccc5)cc4)nn32)CC1` has a CL/F of 224 mL/min/kg (Sprague-Dawley rat; oral; 16 mg/kg).
`CNS(=O)(=O)c1ccc(Nc2ncc(C(F)(F)F)c(N3CCC[C@](C)(O)C3)n2)c(C)c1` has a clearance of 31 mL/min/kg (rat; intravenous; 2 mg/kg).
`Cc1nc(Nc2ncc(C(=O)Nc3c(C)cccc3Cl)s2)cc(N2CC[C@H](O)C2)n1` has a clearance of 6.83 mL/min/kg (male Sprague-Dawley rat; intravenous; 1 mg/kg).
With `CNS(=O)(=O)c1ccc(Nc2ncc(C(F)(F)F)c([C@H]3CC[C@@](C)(O)CC3)n2)c(C)c1` the clearance was 7 mL/min/kg (rat; intravenous; 2 mg/kg).
The CL/F of `CNC(=O)c1cc(Oc2ccc(NC(=O)Nc3ccc(Cl)c(C(F)(F)F)c3)cc2)ccn1` is reported as 96.7 mL/min/kg (male Sprague-Dawley rat; oral; 100 mg/kg; single dose).
With `Cc1cc(S(=O)(=O)N[C@]2(C)C[C@H](N3CCN(CC4CCN(c5ccc6c(c5F)n(C)c(=O)n6C5CCC(=O)NC5=O)CC4)CC3)C2)ccc1Nc1ncc(C(F)(F)F)c(N2CCC[C@](C)(O)C2)n1` (some centres unmarked) the clearance was 145 mL/min/kg (rat; intravenous; 2 mg/kg).
The CL/F of `CC(=O)O[C@@H]1CC[C@@]2(C)[C@@H](CC[C@]3(C)[C@@H]2C(=O)C=C2[C@@H]4[C@@H](C)[C@H](C)CC[C@]4(C)CC[C@]23C)[C@@]1(C)C(=O)O` is reported as 0.332 mL/min/kg (female Wistar rat; oral; 1 mg/kg; single dose).
